Series [1] in a line: Half life in Sprague-Dawley rat at 2 mg/kg, iv and 5 mg/kg, po. The series is classed as ADME, organism-based. Conditions: in vivo. The method, boiled down: (§1)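 Rats received 2 mg/kg iv infusion or 5 mg/kg po, in 50% PEG400/40% PBS/10% ethanol.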
In the next series the test system is Platelet. The series is described as follows: Relative potency, ratio of IC50 for drug to IC50 for AZD-6140 for platelet aggregation in human platelet rich plasma. In kind it is functional.
Series [2] can be described thus: Antiplatelet aggregation activity against adenosine diphosphate-induced human platelet rich plasma assessed as inhibition of platelet aggregation by turbidimetric method. In kind it is functional. Conditions: Homo sapiens, Platelet, Plasma. The method, boiled down: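 Human PRP, prepared by two-step centrifugation and adjusted to 330 000 platelets/μL with PPP. Compound was preincubated 5 min at 37 °C in 0.5% DMSO, then 20 μM ADP was added. OD626 was read kinetically for 15 min at 37 °C with mixing between reads.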

Series [3] is described as follows: Clearance in Sprague-Dawley rat at 2 mg/kg, iv and 5 mg/kg, po. The following applies: in vivo. In kind it is ADME, organism-based. The method, boiled down:
as §1

In a further series the target is P2Y purinoceptor 12 (Homo sapiens, UniProt Q9H244). The series is described as follows: Displacement of [33P]ADP from human recombinant P2Y12 receptor expressed in CHO cells. The series is classed as cell-based. A digest of the protocol: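 Washed membranes from CHO cells expressing synthetic human P2Y12, incubated 1 h at room temperature with 0.2 nM 33P-MeSADP in 50 mM Tris/100 mM NaCl/1 mM EDTA. Compound was tested as a 7-point 3-fold series in triplicate. Nonspecific binding was defined with 300 nM 2-MeSADP, followed by filtration.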
Chain of P2Y purinoceptor 12 (Q9H244 whole entry): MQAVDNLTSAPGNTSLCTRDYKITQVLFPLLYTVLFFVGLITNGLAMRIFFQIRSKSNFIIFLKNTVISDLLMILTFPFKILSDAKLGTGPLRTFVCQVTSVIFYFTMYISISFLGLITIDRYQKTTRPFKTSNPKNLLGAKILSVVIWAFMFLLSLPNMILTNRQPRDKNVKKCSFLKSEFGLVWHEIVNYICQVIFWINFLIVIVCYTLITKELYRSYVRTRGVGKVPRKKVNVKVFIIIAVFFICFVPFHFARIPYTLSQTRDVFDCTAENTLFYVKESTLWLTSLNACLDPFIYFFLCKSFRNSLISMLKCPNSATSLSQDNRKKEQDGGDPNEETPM

A short description of series [4]: Volume of distribution at steady state in Sprague-Dawley rat at 2 mg/kg, iv and 5 mg/kg, po. The following applies: in vivo, read-out: Vdss. In kind it is ADME, organism-based. The method, boiled down:
as §1

For the molecule `CCCCCOC(=O)N1CCN(C(=O)[C@H](CCC(=O)O)NC(=O)c2cc(OCC3CCN(C(C)C)CC3)cc(-c3ccccc3)n2)CC1`, the half-life (in general, how long it takes for the measured level to halve) in series [1] was 36 min. Also, the “Ratio IC50” value with Platelet was 0.5. In addition, the IC50 (as a rule, the point on the concentration scale where inhibition reaches its midpoint) in series [2] worked out at 380 nM. This molecule came in with a clearance in series [3] of 63 mL/min/kg. For the same molecule, at P2Y purinoceptor 12, the inhibition constant Ki (as a rule, the equilibrium dissociation constant of an inhibitor or competing ligand from its target) amounted to 5.5 nM. In addition, the Vd in series [4] came out at 3.4 L/kg.
For the molecule `CCOC(=O)N1CCN(C(=O)[C@H](CCC(=O)O)NC(=O)c2cc(N3CCCCC3)cc(-c3ccccc3)n2)CC1`, the half-life in series [1] is 24 min. For the same molecule, the “Ratio IC50” value with Platelet came to 34. The IC50 in series [2] stood at 29000 nM. In series [3], this molecule displayed a clearance of 34 mL/min/kg. Also, the Ki at P2Y purinoceptor 12 stood at 112 nM. Moreover, in series [4], the Vd amounted to 1.3 L/kg.
In series [1], `CCCCCOC(=O)N1CCN(C(=O)[C@H](CCC(=O)O)NC(=O)c2cc(OC(=O)N3CCCC3)cc(-c3ccccc3)n2)CC1` gave a half-life of 36 min. For the same molecule, the “Ratio IC50” value with Platelet is recorded as 1. Besides, the IC50 in series [2] amounted to 1800 nM. For the same molecule, in series [3], the clearance amounted to 46 mL/min/kg. Moreover, at P2Y purinoceptor 12, the inhibition constant (Ki) stood at 7.7 nM. Also, the Vd in series [4] amounted to 2.3 L/kg.
In series [1], `CCCCCOC(=O)N1CCN(C(=O)[C@H](CCC(=O)O)NC(=O)c2cc(OC3CCN(C(C)=O)CC3)cc(-c3ccccc3)n2)CC1` had a half-life of 12 min. Further, in the series on Platelet, the “Ratio IC50” value is 1.8. Besides, the concentration for half-maximal inhibition (IC50) in series [2] came out at 1800 nM. Also, in series [3], the clearance turned out to be 36 mL/min/kg. Also, on P2Y purinoceptor 12, the inhibition constant Ki was determined as 3.6 nM. Further, the Vd in series [4] came to 0.58 L/kg.
Molecule `CCCCCOC(=O)N1CCN(C(=O)[C@H](CCC(=O)O)NC(=O)c2cc(C(=O)N3CCOCC3)cc(-c3ccccc3)n2)CC1` had a half-life in series [1] of 14.4 min. Further, the “Ratio IC50” value in the series on Platelet is on record as 1. In addition, in series [2], the IC50 was 710 nM. In series [3], this molecule registered a clearance of 51 mL/min/kg. Moreover, the inhibition constant Ki at P2Y purinoceptor 12 worked out at 4.4 nM. In addition, the Vd in series [4] turned out to be 1.1 L/kg.
`CCCCCOC(=O)N1CCN(C(=O)[C@H](CCC(=O)O)NC(=O)c2cc(CCCN(CC)CC)cc(-c3ccccc3)n2)CC1` had a half-life in series [1] of 66 min. The “Ratio IC50” value with Platelet worked out at 1.6. Besides, the IC50 in series [2] is 1100 nM. Further, in series [3], the clearance is 96 mL/min/kg. Also, on P2Y purinoceptor 12, the Ki worked out at 22 nM. Further, in series [4], the Vd is 9.2 L/kg.
In the case of `CCCCCOC(=O)N1CCN(C(=O)[C@H](CCC(=O)O)NC(=O)c2cc(N3CCC(N)CC3)cc(-c3ccccc3)n2)CC1`, the half-life in series [1] was 6 min. For the same molecule, the “Ratio IC50” value with Platelet is given as 1.2. In addition, in series [2], the half-maximal inhibitory concentration (IC50) worked out at 1100 nM. In series [3], this molecule had a clearance of 32 mL/min/kg. Also, the Ki on P2Y purinoceptor 12 was 17 nM. Besides, the Vd in series [4] came to 0.38 L/kg.
For `CCCCCOC(=O)N1CCN(C(=O)[C@H](CCC(=O)O)NC(=O)c2cc(OC3CCN(CCOC)CC3)cc(-c3ccccc3)n2)CC1`, the half-life in series [1] was 38.4 min. Moreover, the “Ratio IC50” value with Platelet amounted to 1.7. In addition, the half-inhibitory concentration (IC50) in series [2] was 1700 nM. For the same molecule, the clearance in series [3] was 94 mL/min/kg. Also, the Ki on P2Y purinoceptor 12 came out at 9.9 nM. The Vd in series [4] came out at 5.2 L/kg.
Molecule `CCCCCOC(=O)N1CCN(C(=O)[C@H](CCC(=O)O)NC(=O)c2cc(CCCN(C)C)cc(-c3ccccc3)n2)CC1` gave a half-life in series [1] of 60 min. In addition, the “Ratio IC50” value with Platelet came to 1.3. Moreover, in series [2], the concentration for half-maximal inhibition (IC50) came to 1300 nM. In series [3], this molecule yielded a clearance of 38 mL/min/kg. The Ki at P2Y purinoceptor 12 turned out to be 1 nM. Moreover, in series [4], the Vd came out at 3.2 L/kg.
The molecule `CCCCCOC(=O)N1CCN(C(=O)[C@H](CCC(=O)O)NC(=O)c2cc(OCC3CCNCC3)cc(-c3ccccc3)n2)CC1` gave a half-life in series [1] of 12 min. For the same molecule, in the series on Platelet, the “Ratio IC50” value is 0.82. In series [2], the IC50 was 820 nM. For the same molecule, in series [3], the clearance is 62 mL/min/kg. In addition, at P2Y purinoceptor 12, the inhibitory constant (Ki) was 4.5 nM. Besides, the Vd in series [4] was determined as 1.3 L/kg.
In series [1], `CCCCCOC(=O)N1CCN(C(=O)[C@H](CCC(=O)O)NC(=O)c2cc(N3CCC(N4CCCC4)CC3)cc(-c3ccccc3)n2)CC1` had a half-life of 96 min. Also, in the series on Platelet, the “Ratio IC50” value was found to be 0.57. The half-maximal inhibitory concentration (IC50) in series [2] turned out to be 1200 nM. Also, the clearance in series [3] stood at 52 mL/min/kg. For the same molecule, on P2Y purinoceptor 12, the inhibition constant Ki came out at 9 nM. Besides, in series [4], the Vd stood at 7.3 L/kg.

These data come from ChEMBL document CHEMBL1157562, “Piperazinyl glutamate pyridines as potent orally bioavailable P2Y12 antagonists for inhibition of platelet aggregation” (J Med Chem, 2010).
